# Many of the other results were omitted from the sample, so hits are more common in it than they were.
# CHOP UPR activ = apoptotic UPR (CHOP) activation. CHO-CHOP luciferase reporter, luminescence; percent of tunicamycin response over DMSO baseline. activation, % at 10 µM. 0.34% of 330,000 active. AID 449763;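 active = at 10 µM dose, activation of 40% or more, normalized to positive control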
#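 assay system = CHO CHOP reporter cells | amount = 500 CHO-CHOP cells per well | buffer or medium = F12 with 10% FBS | incubation = 16-18 h cell attachment, then 6 h compound exposure, 37 °C | detection = luminescence read with Steady-Glo | read-out = percent activation relative to tunicamycin control | controls = tunicamycin high control, DMSO low control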
# Dynein transport = blocks dynein driven cargo transport along microtubules | 3617.4 mouse cells, GR-EGFP nuclear translocation imaging; test concentration mostly 20 µM; stimulated with dexamethasone, 1 µM; stronger effect = lower value | z-score, hits read low | 0.47% of 220,000 active;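 active = plate z-score of nuclear minus cytoplasmic receptor signal below a set negative limit, without overly bright fluorescence or cell loss, cut at about -3.5 in these data, passing the limit was not always enough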;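 note: z-score of nuclear minus cytoplasmic ring GR-EGFP intensity difference per well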
#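 Buffer or medium: tet-free, stripped-serum medium; Also added: dexamethasone, 1.0 µM final; Technique: high-content fluorescence imaging after fixation; Times: 48 h induction, 1 h compound, 30 min dex at 37 °C; Read-out: per-cell GR-EGFP intensity, nucleus versus surrounding cytoplasmic ring, well-averaged.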
# XBP1 UPR activ = activators of adaptive arm of unfolded protein response (XBP1). CHO-XBP1 luciferase reporter, IRE1-XBP1 UPR activation, luminescence; percent of tunicamycin response, DMSO as zero. activation, % at 20 µM. AID 463104. 0.33% of 330,000 active;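 active = versus positive control, 20 µM dose yields 30% or more activation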
#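 assay system = CHO-XBP1 luciferase reporter cells | amount = 1000 cells/well | buffer or medium = F12 plus 10% FBS | compound dosing = single point, 20 µM final compound, 1% DMSO | incubation = 16-18 h cell attachment at 37 °C, then 6 h compound exposure | detection = Steady-Glo luminescence read | controls = tunicamycin 10 µg/mL and vehicle-only wells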
# Lmaj promast = inhibitors of Leishmania major promastigote growth; AID 1063; inhibition, % at 10 µM; 9% of 200,000 active; Leishmania major promastigotes, resazurin fluorescence viability; in the data active = inhibition above about 50%;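 note: promastigotes grown with compound for 44 hours at 28 °C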
# CHOP inhibitor = CHOP inhibition in unfolded protein response; CHO-K1 CHOP-promoter luciferase, tunicamycin-induced, 15-18 h; inhibition, % at 10 µM; 3.8% of 220,000 active;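 active = compounds that reduced the stress-induced luciferase reporter signal by more than about 70% of percent inhibition, limit read from the data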
# T cruzi repl = blocks replication of Trypanosoma cruzi | T. cruzi beta-gal in NIH3T3, luminescence, 90 h | inhibition, % (test concentration not listed) | 1.4% of 300,000 active | AID 1885;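 active = mean inhibition across valid replicates above about 55%, limit read from the data; inconclusive = mean below that limit but half or more replicates reach it; inactive = mean below it, under half of replicates reach it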;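 note: signal also drops with host cell toxicity which is not excluded here; higher percent means less beta-gal luminescence so fewer parasites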
#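 System: Mouse NIH/3T3 fibroblasts infected with β-gal-expressing T. cruzi Tulahuen C4 | Quantity: NIH/3T3 cells, 5,000 per well | Reagent: 5000 reporter trypomastigotes per well | Dosing: Compound pinned at 50 nL/well, DMSO | Schedule: 3 h host attachment, then at least 90 h co-culture | Detection: GalScreen luminescence, 60 min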
# Hits are given with their value; - = inactive; ? = inconclusive; . = no result given.
SMILES,CHOP UPR activ,Dynein transport,XBP1 UPR activ,Lmaj promast,CHOP inhibitor,T cruzi repl
CCCC(=O)N(CCN1CCOCC1)c1nc2c(F)cc(F)cc2s1,-,.,-,.,.,-
Cc1cccc(CS(=O)(=O)c2ncc(Cl)c(C(=O)NCc3ccccc3)n2)c1,84.3,.,-,.,.,-
CCOc1ccc(NC(=O)c2ccc3c(c2)C(=O)N(Cc2ccncc2)C3=O)cc1,-,.,-,.,.,.
Clc1cccc(Cl)c1CNCCCSc1ncccn1,-,.,-,.,.,-
CN(C)CCCn1c2c(c(SCC(=O)Nc3ccc4c(c3)OCCO4)nc1=O)CCC2,-,.,-,.,.,-
Cn1cc(Cl)c(C(=O)Nc2cccc(Cl)c2Cl)n1,-,-,-,-,75,-
N#C/C(=C\c1ccncc1)C(=O)Nc1ccc(C(=O)O)cc1,-,.,-,.,.,-
COc1cccc2c1C(=O)c1c(O)c3c(c(O)c1C2=O)C[C@@](O)(C(C)=O)C[C@@H]3O[C@H]1C[C@H](N)[C@H](O)[C@H](C)O1,.,-,.,100,.,.
CCOc1cc(/C=N/Nc2nc(Nc3ccccc3)nc(N3CCCCC3)n2)ccc1OCC(=O)O,-,-,-,-,-,-
O=C(CCCCn1c(=O)[nH]c2ccccc2c1=O)NC1CCN(Cc2ccccc2)CC1,-,-,-,-,-,-
O/N=C/c1cc(Br)cc(Br)c1OCc1ccccc1,-,-,-,-,92,-
COC(=O)c1ccc2c(=O)[nH]c(CSc3nnc(C(F)(F)F)n3C)nc2c1,-,-,-,55.9,-,-
COC(=O)Nc1ccc(S(=O)(=O)N2CCCC(C(=O)NC3CCS(=O)(=O)C3)C2)cc1 (stereo not drawn),-,-,-,58,-,-
Clc1ccc(Cn2nnc(-c3ccc(CN4CCOCC4)cc3)n2)cc1,-,-,-,96,-,-
CC(CCc1ccccc1)NCC(O)COc1ccccc1 (stereo not drawn),-,-,-,82.9,-,-
Cc1ccc(-c2nnn(CC(=O)N(Cc3cccs3)C(C(=O)NC3CCCC3)c3ccco3)n2)o1 (stereo not drawn),-,-,-,-,-,-
O=C1N=C(N2CCOCC2)S/C1=C/c1cc2c(cc1[N+](=O)[O-])OCO2,-,-,-,.,-,-
COc1cc2[nH]c(=O)n3nc(-c4ccccc4)nc3c2cc1OC,-,-,-,50.4,-,-
Cc1onc(-c2ccccc2Cl)c1C(=O)NCc1nnnn1-c1ccc(F)cc1,-,.,-,.,.,-
COc1ccccc1OCC(=O)NCCCN1CCOCC1,-,.,-,.,.,-
Cc1cccc(N2CCN(C(=O)C34CC5CC(CC(C5)C3)C4)CC2)c1C,-,-,-,-,72,-
Cc1cc(N)n2nc(-c3ccccc3)cc2n1,.,-,.,54.9,-,-
C=CCNc1oc(-c2cccs2)nc1S(=O)(=O)c1ccccc1,-,-,-,96,-,-
CCOc1cc(CNCC(C)C)cc(Cl)c1OCc1ccccc1,-,-,-,89,-,-
O=C(CSc1nnc(Cc2ccccc2)n1-c1cccc(Cl)c1)NNC(=O)Cc1ccccc1,-,-,-,-,-,-
SMILES,CHOP UPR activ,Dynein transport,XBP1 UPR activ,Lmaj promast,CHOP inhibitor,T cruzi repl
CN(C)Cc1c(-c2ccc(Cl)cc2)nc2ccc(Cl)cn12,-,-,-,68,-,-
Cc1cccc(N2CCN(C(=O)Cn3cccc3C(=O)c3ccccc3)CC2)c1C,-,-,-,-,71,-
CCOC(=O)c1sc2ccccc2c1NC(=O)c1coc2ccccc2c1=O,-,-,-,58,-,-
CC(=O)Nc1ccc(/C=N/Nc2nc3ccccc3[nH]2)cc1,-,-,-,100,-,-
O=Nc1c(O)n(Cc2c(Cl)cccc2Cl)c2ccccc12,-,-,-,-,91,-
Fc1cccc(Cc2noc(CN3CCC(c4ccncc4)CC3)n2)c1,-,-,-,94.6,-,66.0
CCOc1ccc(S(=O)(=O)N(C(=O)c2ccco2)c2cc3sc(=O)oc3c3ccccc23)cc1,-,-,-,97,-,-
O=C1CC(c2ccc(F)cc2)CC(O)=C1C=NCCN1CCNCC1 (stereo not drawn),-,-,-,-,-,-
CSCC[C@H](NC(=O)[C@@H]1Cc2ccccc2CN1)C(=O)NC[C@H]1CC[C@H](C(=O)O)CC1,-,.,-,.,.,-
COc1ccc(F)c(CN2CCC(CO)(Cc3cccc(C(F)(F)F)c3)CC2)c1,-,-,-,84,-,-
CC1C(=O)N2CCCc3cc(S(=O)(=O)Nc4ccccc4C(N)=O)cc1c32 (stereo not drawn),-,.,-,.,.,-
Cc1[nH]c2ccc(F)cc2c1CCN(Cc1ccncc1)C(=S)Nc1ccccc1,-,-,-,74,-,-
O=C(N/N=C/c1ccccn1)c1ccc([N+](=O)[O-])cc1,-,-,-,55.0,-,-
COc1ccc(CCNC(=O)c2c(C)nn(-c3ccccc3)c2Cl)cc1OC,-,.,-,.,.,-
CCn1c(=NC(=O)CS(=O)(=O)c2ccc(C)cc2)sc2cccc(OC)c21,-,.,-,.,.,59.2
CCN1CCN(C(=S)c2ccc(OC)cc2)CC1,-,-,-,100,-,-
Cc1ccoc1C(=O)NCCNc1ccc(Cl)cc1[N+](=O)[O-],-,-,-,83,-,-
COc1ccc(C(=O)c2c(-c3cccc(C)c3)oc3ccc(N4CCOCC4)cc23)cn1,-,.,-,.,.,-
O=C(NC1CCCCC1)c1ccc2snnc2c1,-,.,-,.,.,-
COc1ccc(S(=O)(=O)N2CCN(C(=O)N3CCOCC3)C2C)cc1 (stereo not drawn),-,.,-,.,.,-
Oc1ccccc1CN1CCCC(N2CCc3ccccc3C2)C1 (stereo not drawn),-,.,-,.,.,-
COc1ccc(C2NC(=S)NC3=C2CCc2cc(OC)ccc23)cc1 (stereo not drawn),-,-,-,62.5,-,-
O=C(Cc1ccsc1)NNC(=O)c1ccc(F)cc1,-,.,-,.,.,-
CC(CC(=O)NC1CCCCC1)S(=O)(=O)c1ccc2c(c1)NC(=O)CO2 (stereo not drawn),-,.,-,.,.,-
CC(=O)Nc1c(-c2ccccc2)c2cc(Br)ccc2[nH]c1=O,-,.,-,.,.,-
SMILES,CHOP UPR activ,Dynein transport,XBP1 UPR activ,Lmaj promast,CHOP inhibitor,T cruzi repl
O=C(c1ccc(S(=O)(=O)NCc2ccco2)cc1)N1CCN(Cc2ccc3c(c2)OCO3)CC1,-,-,-,87.8,-,-
CC(C)C(c1nnnn1Cc1ccccc1)N1CCc2ccccc2C1 (stereo not drawn),-,-,-,-,76,-
CSc1ccc(S(=O)(=O)NCc2ccc(Cl)cc2Cl)cc1,-,-,-,-,89,-
Cc1ccc(SCCN2CCN(Cc3ccccc3)CC2)cc1,-,.,-,.,.,72.5
Cc1ccc(NC(=O)NC2CCCN2S(=O)(=O)c2ccc(Cl)cc2)cc1 (stereo not drawn),-,-,-,62.4,-,-
Cc1cc2ccccn2c1C(=O)c1ccc([N+](=O)[O-])o1,-,-,-,99.4,-,73.6
O=C(O)c1ccc(N=NN2CCCC2)cc1,-,-,-,-,-,-
